# Experimental data reported in the array DNA melting data of Ke et al. (doi:10.1101/2024.01.08.574731).
# Legend:
# [1] = melting temperature; fluorescence melt of hairpins on a sequencing array, two-state fit, raised by 9.35 °C to match UV melts; details: sodium 0.088 M
# Method in brief: (§1)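 On a sequenced MiSeq flow cell, library hairpins with annealed Cy3 and quencher oligos were imaged for Cy3 fluorescence in 2.5 °C steps up to 60 °C, in 50 mM Na-HEPES pH 8.0, 25 mM NaCl. Normalisation used pre-quench Cy3 and control constructs. Bootstrapped two-state fits gave melting temperature and folding enthalpy, combined by inverse variance across four replicates and with fitted temperatures raised by 9.35 °C to match UV melts.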
# [2] = folding enthalpy; higher = less favourable; fluorescence melt of hairpins on a sequencing array, two-state fit; details: sodium 0.088 M
# Method in brief: as §1
Sequence,Tm [1] [°C],folding enthalpy [2] [kcal/mol]
GTCCGAGGAAACTCAGAC (((.(((....))).))),35.9,-21.4
GTCCGAGGAAACTTGGAC ((((.((....)).)))),51,-29.9
GTCCGCACGAAAGTGGAC (((..(((....)))))),47.1,-19.6
GTCCGCCCGAAAGGGGAC (((..(((....)))))),47.3,-18.7
GTCCGCCGAAAGGCCGAC (((.(((....))).))),49.2,-20.5
GTCCGCGAAAGCGAAGAC ((((((....)))..))),45.4,-17.4
GTCCGCGAAAGCGGCGAC ((((((....)))..))),67,-10.7
GTCCGCGAAAGCGGGAC ((((((....))).))),63.5,-12.4
GTCCGCGAAAGCGTGAC ((((((....))).))),58,-19.8
GTCCGGAAACGGAC (((((....))))),67.4,-28.2
GTCCGGCGAAAGCCGAC (((.(((....)))))),49.1,-9.75
GTCCGTCGAAAGACGAC (((.(((....)))))),50.6,-13.4
GTCCTCGAAAGAGGCGAC ((((((....)))..))),50.9,-17
GTCCTCGAAAGAGGGGAC ((((((....)))..))),43.6,-11.6
GTCCTCGGAAACAAGGAC (((((.(....).))))),39.3,-25.8
GTCCTCGGAAACGAAGAC (((.(((....))).))),38,-26
GTCCTCGGAAACGGGGAC ((((.((....)).)))),55.7,-45.3
GTCCTGGGAAACCAGGAC (((((((....))))))),66.7,-36
GTCCTGGGAAACCGGGAC ((((.((....)).)))),55.7,-39.2
GTCCTGTCGAAAGACGAC (((..(((....)))))),34.1,-11.2
GTCCTTCCGAAAGGAGAC (((..(((....)))))),28.1,-11.4
GTCCTTCGAAAGAACGAC (((.(((....))).))),33.5,-23.3
GTCCTTGCGAAAGCAGAC (((..(((....)))))),32.3,-12.3

Sequence,Tm [1] [°C],folding enthalpy [2] [kcal/mol]
GTCGAAGGAAACTCCGAC ((((.((....)).)))),42.1,-27.6
GTCGACCGAAAGGTGGAC (((.(((....))).))),56.1,-42.1
GTCGACCGAAAGGTTGAC (((.(((....))).))),62.2,-34.8
GTCGACGAAAGTCCCGAC ((((((....)))..))),34,-16.1
GTCGACGAAAGTCTCGAC ((((((....)))..))),41.8,-18.3
GTCGACGAAAGTCTGAC ((((((....))).))),49.5,-21.8
GTCGACGAAAGTCTTGAC ((((((....)))..))),36.2,-15.4
GTCGACGGAAACACCGAC ((((..(....)..)))),31.6,-24.8
GTCGACGGAAACATCGAC (((((.(....).))))),46.3,-39.8
GTCGACGGAAACGTTGGC (.(.(((....))).).),46.2,-24.6
GTCGATCGAAAGATAGAC (((.(((....))).))),50.4,-42.7
GTCGATGAAAATCGAC ((((((....)))))),61.3,-39.4
GTCGATGGAAACATCGAC (((((((....))))))),67.3,-44.8
GTCGATGGAAACATCGGC (.(((((....))))).),56.1,-42.2
GTCGATGGAAACATTGGC (.(.(((....))).).),35.1,-29.2
GTCGATGGAAACGTCGAC (((((.(....).))))),54.8,-37.6
GTCGCACGAAAGTGGGAC (((.(((....))).))),67.4,-38.5
GTCGCACGAAAGTGTGAC (((.(((....))).))),67.4,-42.4
GTCGCCGAAAGGCGAGAC ((((((....)))..))),51.8,-7.32
GTCGCCGAAAGGCTCGAC ((((((....)))..))),39.1,-13.2
GTCGCGGGAAACCGTGGC (.(.(((....))).).),50.3,-28.5
GTCGCTTCGAAAGAAGAC (((..(((....)))))),33.9,-9.98
GTCGGACGAAAGTCGAC (((.(((....)))))),56.9,-28

Sequence,Tm [1] [°C],folding enthalpy [2] [kcal/mol]
GTCGGAGGAAACTCTGAC (((.(((....))).))),50,-45.4
GTCGGATCGAAAGATGAC (((..(((....)))))),31.7,-16.7
GTCGGCGAAAGCCCTGAC ((((((....)))..))),35.6,-10.4
GTCGGCGAAAGCCGAGAC ((((((....)))..))),55.6,-7.78
GTCGGCGAAAGCCTGGAC ((((((....)))..))),45,-15.2
GTCGGCTCGAAAGAGGAC (((..(((....)))))),32.2,-16
GTCGGGACGAAAGTCGAC (((..(((....)))))),47.5,-18.9
GTCGGGCGAAAGCCGAC (((.(((....)))))),68.6,-23
GTCGGGGCGAAAGCCGAC (((..(((....)))))),56.9,-17.2
GTCGGGGGAAACCCTGAC (((.(((....))).))),53.4,-53.6
GTCGGGGGAAACTCCGGC (.(((.(....).))).),47.2,-29.9
GTCGGTCGAAAGACAGAC (((.(((....))).))),57.8,-37.8
GTCGGTCGAAAGACGGAC (((.(((....))).))),59.1,-34.8
GTCGGTGGAAACATCGAC ((((.((....)).)))),53.9,-45.1
GTCGTAGGAAACTATGGC (.(.(((....))).).),32,-17.8
GTCGTCCGAAAGGATGAC (((.(((....))).))),62.1,-54.4
GTCGTCGAAAGACCGAC ((((((....))).))),50.7,-23.5
GTCGTCGAAAGACCTGAC ((((((....)))..))),31.7,-14.7
GTCGTCGAAAGACTAGAC ((((((....)))..))),42.5,-18.4
GTCGTCGAAAGACTCGAC ((((((....)))..))),38.6,-14.9
GTCGTCGAAAGACTGGAC ((((((....)))..))),39.2,-20.7
GTCGTGGAAACACGAC ((((((....)))))),68.5,-35.4
GTCGTGGGAAACCATGGC (.(.(((....))).).),40.6,-25.6

Sequence,Tm [1] [°C],folding enthalpy [2] [kcal/mol]
GTCGTGGGAAACCGTGAC (((..((....))..))),36.7,-25.9
GTCGTGGGAAACTACGAC (((((.(....).))))),53.9,-37.3
GTCGTTCGAAAGAAAGAC (((.(((....))).))),47.8,-31.2
GTCTAACCGAAAGGTGAC (((..(((....)))))),42.2,-17.6
GTCTACCGAAAGGTCGAC (((.(((....))).))),48.7,-33.9
GTCTACCGAAAGGTTGAC (((.(((....))).))),52.6,-40.5
GTCTACGAAAGTAGGAC ((((((....))).))),44,-16.5
GTCTACGAAAGTAGTGAC ((((((....)))..))),33.4,-14.3
GTCTACGAAAGTATTGAC ((((((....)))..))),30.2,-19.5
GTCTACGCGAAAGCGGAC (((..(((....)))))),41.3,-12.7
GTCTAGCGAAAGCTCGAC (((.(((....))).))),50,-28.2
GTCTAGCGAAAGCTGAC (((.(((....)))))),50.5,-21.1
GTCTATCGAAAGATGGAC (((.(((....))).))),51.7,-30.9
GTCTATGGAAACATAGGC (.(((((....))))).),44,-30.7
GTCTCACGAAAGTGGAC (((.(((....)))))),47.2,-20.7
GTCTCATCGAAAGATGAC (((..(((....)))))),35.4,-10.9
GTCTCCCCGAAAGGGGAC (((..(((....)))))),37.8,-7.01
GTCTCCGAAAGGATAGAC ((((((....)))..))),41,-23.8
GTCTCCGGAAACGAAGAC ((((.((....)).)))),41.9,-25.9
GTCTCCGGAAACGGGGAC (((.(((....))).))),57.7,-41.1
GTCTCGGGAAACTGAGGC (.(((.(....).))).),38.8,-30.8
GTCTCTGGAAACAGGGAC (((.(((....))).))),48.9,-27.4
